Eight compounds from ChEMBL document CHEMBL4364322, “Protective effect of piceatannol and bioactive stilbene derivatives against hypoxia-induced toxicity in H9c2 cardiomyocytes and structural elucidation as 5-LOX inhibitors” (Eur J Med Chem, 2019) can be followed below.

The subject of test [1] is H9c2. Briefly: Cytoprotective activity against hypoxia-induced toxicity rat H9c2 cells assessed as increase in cell viability at 80 nM preincubated for 18 hrs followed by incubated in hypoxia for 48 hrs by MTT assay. The format is functional. A digest of the protocol:
(§1)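 10^4 H9c2 cells were seeded and grown 24 h at 37 °C. Compound (80 nM–20 µM) was added either 18 h before or just before 48 h hypoxia in a sealed humidified chamber (5% CO2, 95% N2). Viability was measured by MTT for about 2 h, with formazan dissolved in HCl/isopropanol and read at 570 nm. Results are % of corresponding control, triplicates.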

The target in test [2] is T1, Polyunsaturated fatty acid 5-lipoxygenase (Homo sapiens, UniProt P09917).
T1 sequence (P09917 whole entry): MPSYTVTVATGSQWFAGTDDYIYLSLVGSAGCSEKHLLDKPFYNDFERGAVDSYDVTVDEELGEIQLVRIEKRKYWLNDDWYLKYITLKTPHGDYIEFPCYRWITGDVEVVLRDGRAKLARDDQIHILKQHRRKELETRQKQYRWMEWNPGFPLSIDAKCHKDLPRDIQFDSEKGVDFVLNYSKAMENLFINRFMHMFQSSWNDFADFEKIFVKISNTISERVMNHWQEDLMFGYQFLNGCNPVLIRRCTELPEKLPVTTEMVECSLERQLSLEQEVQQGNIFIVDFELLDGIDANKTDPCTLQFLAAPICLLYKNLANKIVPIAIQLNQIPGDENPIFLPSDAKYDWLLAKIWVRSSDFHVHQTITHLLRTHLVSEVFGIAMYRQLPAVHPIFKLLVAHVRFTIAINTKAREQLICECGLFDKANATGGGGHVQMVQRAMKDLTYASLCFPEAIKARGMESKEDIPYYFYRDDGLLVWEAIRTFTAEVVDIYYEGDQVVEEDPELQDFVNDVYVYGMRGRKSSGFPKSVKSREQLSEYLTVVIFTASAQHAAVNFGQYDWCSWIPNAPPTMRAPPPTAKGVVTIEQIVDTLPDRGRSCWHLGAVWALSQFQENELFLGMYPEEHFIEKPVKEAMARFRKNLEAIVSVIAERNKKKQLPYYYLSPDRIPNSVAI
Kind of test: Inhibition of human 5-LOX expressed in Escherichia coli BL21 using arachidonic acid as substrate preincubated for 15 mins followed by substrate addition by HPLC analysis. The gist of the method: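 Human recombinant 5-LOX was expressed in E. coli BL21 (pT3-5LO) and purified. Enzyme (0.5 µg) in PBS/EDTA was preincubated with compound 15 min at 4 °C, then warmed 30 s at 37 °C. The reaction was started with 2 mM CaCl2 plus 20 µM arachidonic acid and run 10 min at 37 °C. Products were analysed by HPLC.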

Test [3] addresses T1, Polyunsaturated fatty acid 5-lipoxygenase. Briefly: Inhibition of 5-LOX in human PMNL cells assessed as A23187-stimulated LTB4 production preincubated for 15 mins followed by A23187 addition and measured after 10 mins by HPLC analysis. The class given is cell-based. A digest of the protocol: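 Human PMNL (5×10^6 in 1 ml PBS with 1 mg/ml glucose and 1 mM CaCl2) were preincubated with compound 15 min at 37 °C. 2.5 µM A23187 was added for 10 min at 37 °C, and the reaction was stopped with methanol. 5-LOX products were analysed by HPLC.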

The subject of test [4] is H9c2. Briefly: Cytoprotective activity against hypoxia-induced apoptosis in rat H9c2 cells assessed as early apoptotic cells at 2 uM preincubated for 18 hrs followed by incubated in hypoxia for 48 hrs by annexin V based flow cytometry (reference value: 60 %). The class given is functional. A digest of the protocol:
(§2)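 H9c2 cells were pretreated 18 h at 2 µM, then grown under normoxia or hypoxia. Apoptotic cells were detected by flow cytometry with fluorescein-annexin V staining. The read-out is % annexin V-positive cells.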

Test [5] has as its system H9c2. Kind of test: Cytoprotective activity against hypoxia-induced apoptosis in rat H9c2 cells assessed as early apoptotic cells at 2 uM preincubated for 18 hrs followed by incubated in hypoxia for 48 hrs by annexin V based flow cytometry. The class given is functional, cell-based. The gist of the method: as §2
Test [6] concerns H9c2. Kind of test: Cytoprotective activity against hypoxia-induced toxicity rat H9c2 cells assessed as increase in cell viability at 80 nM to 7 uM preincubated for 18 hrs followed by incubated in hypoxia for 48 hrs by MTT assay. The class given is functional. A digest of the protocol: as §1
Test [7] relates to H9c2. Briefly: Cytoprotective activity against hypoxia-induced toxicity rat H9c2 cells assessed as cell death at 20 uM preincubated for 18 hrs followed by incubated in hypoxia for 48 hrs by MTT assay.
In test [8] the test system is H9c2. Kind of test: Cytoprotective activity against hypoxia-induced toxicity rat H9c2 cells assessed as cell death at 20 uM incubated for 18 hrs in hypoxia measured after 48 hrs by MTT assay.
Test [9] has as its system H9c2. Briefly: Antioxidant activity in rat H9c2 cells assessed as increase in hypoxia-induced reduction of MnSOD expression at 2 uM preincubated for 18 hrs followed by incubated in hypoxia for 48 hrs by Western blot analysis. The class given is functional, cell-based. A digest of the protocol:
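H9c2 cells were pretreated 18 h at 80 nM or 2 µM, then held 48 h under hypoxia. Lysates were made in RIPA buffer with protease inhibitors and DTT, and 80 µg protein was run on 12% SDS-PAGE. Blots were probed overnight at 4 °C with anti-MnSOD, with GAPDH as internal standard. Detection was by ECL and bands were quantified by densitometry.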

The target in test [10] is T2, Polyunsaturated fatty acid 5-lipoxygenase (Homo sapiens) (UniProt P09917).
T2 sequence (whole entry): T1 sequence (P09917 whole entry)
Briefly: Residual activity of human 5-LOX expressed in Escherichia coli BL21 using arachidonic acid as substrate at 10 uM preincubated for 15 mins followed by substrate addition by HPLC analysis relative to control.

Test [11] concerns H9c2. Briefly: Cytoprotective activity against hypoxia-induced toxicity rat H9c2 cells assessed as increase in cell viability at 80 nM to 7 uM incubated for 18 hrs in hypoxia measured after 48 hrs by MTT assay. The format is functional. The gist of the method: as §1
The subject of test [12] is H9c2. Kind of test: Antioxidant activity in rat H9c2 cells assessed as reduction in hypoxia-induced NO release at 80 nM to 2 uM preincubated for 18 hrs followed by incubated in hypoxia for 48 hrs by griess assay. The class given is functional, cell-based. The gist of the method:
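10^4 H9c2 cells were pretreated 18 h at 37 °C with 80 nM or 2 µM, then held 48 h in a hypoxic chamber. Supernatant nitrite was measured with Griess reagent (0.5% sulfanilamide, 2.5% H3PO4, 0.05% naphthylethylene diamine) for 10 min at RT. Absorbance was read at 550 nm against a sodium nitrite standard curve.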

Test [13] relates to H9c2. Briefly: Antioxidant activity in rat H9c2 cells assessed as reduction in hypoxia-induced lipid peroxidation by measuring TBARS level preincubated for 18 hrs followed by incubated in hypoxia for 48 hrs by spectrophotometry. The format is functional, cell-based. A digest of the protocol:
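10^4 H9c2 cells were pretreated 18 h with 80 nM or 2 µM, then held 48 h under hypoxia. Cells were lysed in modified RIPA buffer. Lysates were mixed with 20% acetic acid (pH 3.5) and 0.78% thiobarbituric acid, heated at 95 °C for 45 min, and centrifuged. A532 was read and expressed as TBARS per µg protein. Triplicate measurements, duplicate experiments.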

For test [14], the system named is H9c2. Briefly: Antioxidant activity in rat H9c2 cells assessed as hypoxia-induced RO production at 2 uM preincubated for 18 hrs followed by incubated in hypoxia for 48 hrs by DCFH-DA staining-based flow cytometric analysis( Rvb = 45 %). The class given is functional.

The source made the active and inactive calls. The rule behind the calls is not given here.

As for `COc1cc(/C=C/c2ccc(O)c(O)c2)cc(OC)c1`, in the test on H9c2 [1], the Activity is on record as 25 - 35%. Also, the figures for the IC50 in [2] and in test [3] were 320 nM and 50 nM, respectively.

For the compound `COc1cc(/C=C/c2ccc(O)cc2)cc(OC)c1` [PTEROSTILBENE], the Activity with H9c2 [1] is recorded as 25 - 35%; with H9c2 [4], 25%. In addition, the values for the IC50 in [2] and in test [3] were 3910 nM and 530 nM, respectively.

In the case of `CC(c1cc2ccccc2s1)N(O)C(N)=O` (configuration not stated), the outcome in the test with H9c2 [5] was inactive.

With `COc1ccc(/C=C/c2cc(OC)cc(OC)c2)cc1` [TRISMETHOXYRESVERATROL], the Activity in the test with H9c2 [1] is on record as 25 - 35%. Also, the half-maximal inhibitory concentration (IC50) in test [2] stood at 3620 nM; in [3], 760 nM.

For `Oc1ccc(/C=C/c2cc(O)cc(O)c2)cc1` [RESVERATROL], in test [3], the IC50 turned out to be 4900 nM. In addition, the Activity in the test with H9c2 [6] is 95%; with H9c2 [11], 95%; in the test with H9c2 [13], “Dose-dependent effect”. Also, the cell death in the test with H9c2 [7] and with H9c2 [8] was 80% in each case. The result with H9c2 [9] and with H9c2 [12] was Active. The compound further yielded a residual activity in [10] of 63.4%.

Regarding `Oc1cc(O)cc(/C=C/c2ccc(O)c(O)c2)c1` [PICEATANNOL], the IC50 in test [2] came out at 1100 nM; in test [3], 240 nM. For the same compound, the result with H9c2 [6], in the test on H9c2 [9], with H9c2 [11] and in the test on H9c2 [12] was Active. The cell death in the test on H9c2 [7] and with H9c2 [8] was 80% throughout. In addition, the Activity in the test on H9c2 [14] was 38%; with H9c2 [13], “Dose-dependent effect”. Also, the result in the test on H9c2 [5] was inactive.

On to `COc1cc(/C=C/c2ccc(O)c(OC)c2)cc(OC)c1`, for which the Activity with H9c2 [1] was 25 - 35%. The IC50 came out at 780 nM in [2] and 70 nM in test [3].

As for `COc1cc(/C=C/c2ccc(OC)c(O)c2)cc(OC)c1`, the Activity in the test with H9c2 [1] is on record as 25 - 35%. The IC50 turned out to be 5490 nM in test [2] and 5480 nM in test [3].
